Compound activity deposited in PubChem by several laboratories.
Cardiac RTF inh: cardiac RTF calcium desensitization | inhibition, % at 7.15 µM | IANBD-labeled cardiac RTF, Ca2+ fluorescence | hit rate 0.12% among 340,000 | P19429+P45379;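 active = inhibition above the mean inhibition of all tested compounds plus 3 SD, cut at about 17% in these data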;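 also: assay run at fixed EC70 calcium of 1.6 mM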
CAL PDZ FP-1: blocks peptide binding to human CAL PDZ domain; AID 504414; Q9HD26; inhibition, % at 20 µM; purified CAL PDZ, TMR-peptide fluorescence polarization, 1 h; hit rate 0.02% among 330,000;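 active = highest replicate inhibition of at least 40%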;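 also: plate controls were DMSO neutral control wells for no effect and unlabeled competitor peptide control wells for full effect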
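Test system: purified CerCALP PDZ construct; Compound dosing: one concentration, 20 µM compound; Also added: TMR-labelled reporter peptide T*-PRC34 bound in PDZ groove; Read-out: inhibition from polarization loss; Controls: unlabelled peptide and DMSO controls; Signal: FP readout, S and P plane fluorescence; Incubation: 1 h at RT.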
LANA DNA inh: blocks KSHV LANA C-terminal domain binding to DNA; MBP-C-LANA/FAM-LBS DNA binding, fluorescence polarization; inhibition, % at 9 µM; hit rate 0.078% among 340,000; AID 504423;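 active = highest replicate inhibition at or above 60% at 9 µM, even if other replicates fall short; inactive = all replicates below 60% inhibition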;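 also: 0% = neutral control wells and 100% = 4 µM acridine orange control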
RTF Ca sens act: increases calcium sensitivity of human cardiac regulated thin filaments | P19429+P45379 | IANBD-labeled TnC RTF fluorescence at EC20 calcium; 0% EC20 calcium, 100% full calcium | activation, % at 7.2 µM | hit rate 0.24% among 340,000 | AID 493008;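 active = activation above the mean over all tested compounds plus 3 SD, cut at about 30% in these data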;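 also: rise in fluorescence read as greater calcium sensitivity of cardiac thin filaments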
CAL PDZ FP-2: blocks peptide binding to the human CAL PDZ domain; purified CAL PDZ, TMR-peptide fluorescence polarization, 1 h; inhibition, % at 24.9 µM; hit rate 0.92% among 300,000;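 active = mean inhibition of at least 30% with at least half of replicates also reaching 30%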;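 also: 0% = DMSO neutral control and 100% = excess unlabeled competitor peptide PRC23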
Keap1-Nrf2 PPI: disrupts human Keap1 binding to Nrf2 peptide; Q14145; Keap1 Kelch-Nrf2 peptide fluorescence polarization, 1536-well; inhibition, % at 9.4 µM; hit rate 0.15% among 340,000; AID 504523; in the data active = inhibition above about 12%;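 also: human Keap1 Kelch domain with fluorescein labeled Nrf2 9mer peptide probe; 0% = neutral control wells and 100% = peptide positive control; higher means more block of Keap1 binding to Nrf2 peptide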
Target sequence (Q14145 whole entry, looked up, the tested form may be a part): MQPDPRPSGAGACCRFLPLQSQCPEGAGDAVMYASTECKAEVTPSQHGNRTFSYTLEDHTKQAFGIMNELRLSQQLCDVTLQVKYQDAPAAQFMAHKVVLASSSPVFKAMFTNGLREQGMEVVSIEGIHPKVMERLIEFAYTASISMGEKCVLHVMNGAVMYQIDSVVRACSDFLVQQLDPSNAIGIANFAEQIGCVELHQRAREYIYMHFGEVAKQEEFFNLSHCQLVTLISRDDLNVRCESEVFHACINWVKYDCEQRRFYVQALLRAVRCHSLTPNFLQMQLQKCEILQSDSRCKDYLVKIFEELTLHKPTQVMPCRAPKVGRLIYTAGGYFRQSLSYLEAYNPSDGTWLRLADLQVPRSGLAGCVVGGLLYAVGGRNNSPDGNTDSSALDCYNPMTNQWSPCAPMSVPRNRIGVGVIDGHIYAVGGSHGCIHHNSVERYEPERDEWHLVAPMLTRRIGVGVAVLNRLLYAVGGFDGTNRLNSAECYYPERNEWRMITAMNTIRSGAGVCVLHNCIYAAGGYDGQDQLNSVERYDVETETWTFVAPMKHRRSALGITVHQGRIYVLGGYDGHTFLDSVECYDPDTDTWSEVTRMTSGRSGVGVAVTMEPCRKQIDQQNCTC
Numbers without * were called inactive. An excerpt weighted towards active compounds, which were near 1.3% of everything screened.

Cc1ccc(C(=O)N2CCN(S(=O)(=O)c3ccc(Br)cc3)CC2)o1 was read as Cardiac RTF inh 14, CAL PDZ FP-1 -1, LANA DNA inh 1, RTF Ca sens act -5, CAL PDZ FP-2 1 and Keap1-Nrf2 PPI -2.
C=CCONC(=O)Cc1ccccc1 was read as Cardiac RTF inh -6, CAL PDZ FP-1 -3, LANA DNA inh 0, RTF Ca sens act -1, CAL PDZ FP-2 -5 and Keap1-Nrf2 PPI -4.
Screening Cc1ccc(S(=O)(=O)N2CCN(C(=O)CN3C(=O)NC(C)(c4ccc5ccccc5c4)C3=O)CC2)cc1 (centres undefined) returned Cardiac RTF inh -7, CAL PDZ FP-1 -2, LANA DNA inh 0, RTF Ca sens act -5, CAL PDZ FP-2 73* and Keap1-Nrf2 PPI 4.
`CCc1ccc(C(CNC(=O)c2ccc3c(=O)n(-c4ccccc4F)c(=S)[nH]c3c2)N(C)C)cc1` (centres undefined) gave Cardiac RTF inh 2, CAL PDZ FP-1 -7, LANA DNA inh -7, RTF Ca sens act 0, CAL PDZ FP-2 -2 and Keap1-Nrf2 PPI 0.
For CC(=O)c1cccc(CN2CCN(CCc3ccccc3)C(CCO)C2)c1 (centres undefined) the results were Cardiac RTF inh 0, CAL PDZ FP-1 -1, LANA DNA inh 0, RTF Ca sens act 3, CAL PDZ FP-2 63* and Keap1-Nrf2 PPI -2.
For O=C(CCCN1C(=O)c2ccccc2C1=O)NCCCn1ccnc1 the results were Cardiac RTF inh -11, CAL PDZ FP-1 0, LANA DNA inh 1, RTF Ca sens act 3, CAL PDZ FP-2 49* and Keap1-Nrf2 PPI 3.
O=C(Cc1cccc(NC(=O)C2CCCN(C(=O)C3CC3)C2)c1)Nc1ccc(C(=O)N2CCOCC2)cc1 (centres undefined) was read as Cardiac RTF inh -11, CAL PDZ FP-1 -1, LANA DNA inh 5, RTF Ca sens act -6, CAL PDZ FP-2 2 and Keap1-Nrf2 PPI 2.
CC1CCCC(C)N1CC(O)Cn1c2ccccc2c2ccccc21 (centres undefined) was read as Cardiac RTF inh -5, CAL PDZ FP-1 1, LANA DNA inh -3, RTF Ca sens act 5, CAL PDZ FP-2 -3 and Keap1-Nrf2 PPI -7.
`CC1c2cccn2CCN1S(=O)(=O)c1ccc(F)cc1` (centres undefined) gave Cardiac RTF inh -11, CAL PDZ FP-1 0, LANA DNA inh -1, RTF Ca sens act 8, CAL PDZ FP-2 74* and Keap1-Nrf2 PPI -8.
For Cc1cc(C)n(C(=O)c2cccc(S(=O)(=O)N3CCCCC3)c2)n1 the results were Cardiac RTF inh -7, CAL PDZ FP-1 2, LANA DNA inh -2, RTF Ca sens act 4, CAL PDZ FP-2 11 and Keap1-Nrf2 PPI 0.
For CCN(CC)CCN1C(=O)C(=O)/C(=C(/O)c2c(C)[nH]c(C(=O)OC)c2C)C1c1ccccc1 (centres undefined) the results were Cardiac RTF inh 0, CAL PDZ FP-1 -3, LANA DNA inh -2, RTF Ca sens act -1, CAL PDZ FP-2 -8 and Keap1-Nrf2 PPI 6.
CCCCN1C(=O)/C(=C/C=C2\SCCN2C)SC1=S was read as Cardiac RTF inh -205, CAL PDZ FP-1 0, LANA DNA inh -14, RTF Ca sens act 115*, CAL PDZ FP-2 3 and Keap1-Nrf2 PPI -186.
NC(=O)c1c(N)sc2c1CCCCC2 was read as Cardiac RTF inh -1, CAL PDZ FP-1 -2, LANA DNA inh 4, RTF Ca sens act 30*, CAL PDZ FP-2 3 and Keap1-Nrf2 PPI -7.
`CCc1ccc(CNCCNCC(C)O)cc1` (centres undefined) gave Cardiac RTF inh -8, CAL PDZ FP-1 -2, LANA DNA inh 2, RTF Ca sens act -1 and Keap1-Nrf2 PPI -5.
O=C(Nc1ccc(F)cc1)c1cc(Cl)sc1Cl was read as Cardiac RTF inh 3, CAL PDZ FP-1 27, LANA DNA inh -1, RTF Ca sens act 6, CAL PDZ FP-2 87* and Keap1-Nrf2 PPI -3.
Cc1ccc(CNc2ncnc3[nH]ncc23)cc1 was read as Cardiac RTF inh -7, CAL PDZ FP-1 5, LANA DNA inh 3, RTF Ca sens act 1, CAL PDZ FP-2 62* and Keap1-Nrf2 PPI 3.
`CCOc1cc(C2NC(=O)CCC2[N+](=O)[O-])cc(Br)c1OCC` (centres undefined) gave Cardiac RTF inh -14, CAL PDZ FP-1 0, LANA DNA inh 3, RTF Ca sens act -6, CAL PDZ FP-2 0 and Keap1-Nrf2 PPI 2.
Cc1ccc(S(=O)(=O)N2CCOCC2)cc1C(=O)N1CCN(c2ncccn2)CC1 was read as Cardiac RTF inh 3, CAL PDZ FP-1 0, LANA DNA inh 0, RTF Ca sens act -5, CAL PDZ FP-2 51* and Keap1-Nrf2 PPI 3.
`CCOC(=O)/C(=C\C=C1/Sc2cc(OCC)c(OCC)cc2N1CC)C(C)=O` gave Cardiac RTF inh inactive, CAL PDZ FP-1 0, LANA DNA inh -116, RTF Ca sens act 516*, CAL PDZ FP-2 1 and Keap1-Nrf2 PPI -454.
`CN1CCS/C1=C/C=C1\SC(=S)N(CC(=O)O)C1=O` gave Cardiac RTF inh -431, CAL PDZ FP-1 -1, LANA DNA inh -101, RTF Ca sens act 249*, CAL PDZ FP-2 -2 and Keap1-Nrf2 PPI -421.
`COc1ccc(OCCSc2nnc(C(C)NC(=O)c3ccccc3F)n2C)cc1` (centres undefined) gave Cardiac RTF inh -1, CAL PDZ FP-1 -1, LANA DNA inh 1, RTF Ca sens act 4, CAL PDZ FP-2 107* and Keap1-Nrf2 PPI -1.
COCCNC(=S)Nc1cc2oc3ccccc3c2cc1OC was read as Cardiac RTF inh 2, CAL PDZ FP-1 0, LANA DNA inh 0, RTF Ca sens act -3, CAL PDZ FP-2 31* and Keap1-Nrf2 PPI 3.
Cc1ccc2c(c1)N(CCCC(=O)Nc1cccc(C(F)(F)F)c1)C(=O)CO2 was read as Cardiac RTF inh -5, CAL PDZ FP-1 -2, LANA DNA inh 0, RTF Ca sens act 1, CAL PDZ FP-2 -2 and Keap1-Nrf2 PPI 5.
For COc1cc(/C=N/NC(N)=S)cc(Br)c1OCc1ccccc1F the results were Cardiac RTF inh -3, CAL PDZ FP-1 -1, LANA DNA inh 0, RTF Ca sens act -4, CAL PDZ FP-2 124* and Keap1-Nrf2 PPI 1.
Screening O=C(O)CCCC(=O)Nc1ccccc1SCCS(=O)(=O)c1ccc(Cl)cc1 returned Cardiac RTF inh -4, CAL PDZ FP-1 1, LANA DNA inh 0, RTF Ca sens act 8, CAL PDZ FP-2 10 and Keap1-Nrf2 PPI 3.
O=C1CC(c2ccccc2)(c2ccccc2)c2ccccc21 was read as Cardiac RTF inh -8, CAL PDZ FP-1 1, LANA DNA inh -1, RTF Ca sens act 3 and Keap1-Nrf2 PPI -1.
